Among the data in ChEMBL document CHEMBL4152203, “Antiproliferative hydrogen sulfide releasing evodiamine derivatives and their apoptosis inducing properties” (Eur J Med Chem, 2018) are IC50 values, retold here.

Structures are written as SMILES.

As usually defined, the IC50 is the concentration at which inhibition is half-maximal. Higher therefore signals lower potency.

The subject of one test is Bel-7402. Briefly: Antiproliferative activity against human Bel7402 cells after 72 hrs by MTT assay. The note with it: Bel-7402, 72 h. The test is classed as functional, cell-based. A digest of the protocol: (§1)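 Cells seeded and pre-incubated 24 h at 37 °C, 5% CO2, then exposed to compounds for 72 h. MTT (5 mg/mL stock) added for 4 h, formazan dissolved in DMSO for 10 min at room temperature, absorbance read at 570 nm. 0.1% DMSO as negative and 5-FU as positive reference. IC50 derived from inhibition ratios; mean ± SD of three independent experiments.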
On the technique in general: Tetrazolium assays rely on reduction of a dye to a coloured formazan, in cell work by metabolically active cells.

The test system of another test is MCF7. In words: Antiproliferative activity against human MCF7 cells after 72 hrs by MTT assay. The note with it: MCF7, 72 h. The test is classed as functional, cell-based. A digest of the protocol:
as §1

In the next test the test system is SGC-7901. In words: Antiproliferative activity against human SGC7901 cells after 72 hrs by MTT assay. The test is classed as functional, cell-based. The note with it: SGC-7901, 72 h. Put shortly: as §1
The subject of a further test is Caco-2. In words: Antiproliferative activity against human Caco2 cells after 72 hrs by MTT assay. It is filed as functional, cell-based. The note with it: Caco-2, 72 h. A digest of the protocol:
as §1

In the next test the test system is HL-60. In words: Antiproliferative activity against human HL60 cells after 72 hrs by MTT assay. The test is classed as functional, cell-based. The note with it: HL-60, 72 h. A digest of the protocol:
as §1

A further test deals with PBMC. In words: Antiproliferative activity against human PBMC cells after 72 hrs by MTT assay. The test is classed as cell-based. A digest of the protocol: as §1

For `CN1c2ccccc2C(=O)N2CCc3c(n(CCCC(=O)OCCCOc4ccc(-c5cc(=S)ss5)cc4)c4ccccc34)C21` (stereo not drawn), the IC50 in the test on Bel-7402 is more than 50 µM; in the test on MCF7, more than 50 µM; in the test on SGC-7901, more than 50 µM; with Caco-2, 2.81 µM; in the test on HL-60, 1.04 µM; in the test on PBMC it was more than 100 µM.
On to `O=C(O)CCCCC1CCSS1` (stereo not drawn) [LIPOIC ACID, ALPHA], for which the concentration for half-maximal inhibition (IC50) with Bel-7402 was more than 50 µM; in the test with MCF7 it was more than 50 µM; in the test with SGC-7901, more than 50 µM; in the test with Caco-2, 14.3 µM; in the test on HL-60 it was 16.4 µM; in the test with PBMC, more than 100 µM.
As for `CN1c2ccccc2C(=O)N2CCc3c(n(CC(=O)Oc4ccc(-c5cc(=S)ss5)cc4)c4ccccc34)C21` (stereo not drawn), the IC50 in the test with Bel-7402 was 25.8 µM; with MCF7, 47.5 µM; in the test on SGC-7901, 26.8 µM; in the test on Caco-2, 22.9 µM; in the test with HL-60, more than 50 µM; in the test on PBMC, more than 100 µM.
On to `CN1c2ccccc2C(=O)N2CCc3c(n(CC(=O)OCCCCOc4ccc(-c5cc(=S)ss5)cc4)c4ccccc34)C21` (stereo not drawn), for which the IC50 in the test with Bel-7402 is more than 50 µM; in the test with MCF7, more than 50 µM; with SGC-7901 it was more than 50 µM; in the test with Caco-2 it was 4.34 µM; in the test with HL-60, 0.83 µM; in the test on PBMC, more than 100 µM.
Turning to `CN1c2ccccc2C(=O)N2CCc3c(n(CCCCC(=O)Oc4ccc(-c5cc(=S)ss5)cc4)c4ccccc34)C21` (stereo not drawn), the IC50 in the test on Bel-7402 is more than 50 µM; in the test with MCF7, 48.7 µM; in the test on SGC-7901, 30.2 µM; in the test on Caco-2, 38.1 µM; in the test on HL-60 it was more than 50 µM; in the test on PBMC it was more than 100 µM.
Turning to `CN1c2ccccc2C(=O)N2CCc3c(n(CCOC(=O)CCCCC4CCSS4)c4ccccc34)C21` (stereo not drawn), the concentration for half-maximal inhibition (IC50) with Bel-7402 was 20.5 µM; in the test on MCF7, 9.47 µM; in the test on SGC-7901, more than 50 µM; in the test with Caco-2, 3.18 µM; in the test on HL-60, 0.97 µM; in the test with PBMC it was more than 100 µM.
For `CN1c2ccccc2C(=O)N2CCc3c(n(CCCCC(=O)OCCOc4ccc(-c5cc(=S)ss5)cc4)c4ccccc34)C21` (stereo not drawn), the IC50 in the test with Bel-7402 was 41.4 µM; in the test with MCF7, 29.7 µM; in the test with SGC-7901, 43.6 µM; in the test on Caco-2, 4.22 µM; with HL-60 it was 2.09 µM; with PBMC, more than 100 µM.
On to `O=c1[nH]cc(F)c(=O)[nH]1` [FLUOROURACIL], for which the IC50 in the test on Bel-7402 stood at 19 µM; in the test on MCF7 it was 26.9 µM; with SGC-7901 it was 19.8 µM; with Caco-2, 38.8 µM; in the test with HL-60 it was 3.46 µM.
For the compound `CN1c2ccccc2C(=O)N2CCc3c([nH]c4ccccc34)C21` (stereo not drawn), the IC50 with Bel-7402 was 1.19 µM; in the test on MCF7, 28.5 µM; in the test with SGC-7901 it was 6.93 µM; in the test with Caco-2 it was 2.73 µM; with HL-60, 1.36 µM; in the test on PBMC, 21 µM.
On to `CN1c2ccccc2C(=O)N2CCc3c(n(CCCOC(=O)CCCCC4CCSS4)c4ccccc34)C21` (stereo not drawn), for which the IC50 in the test on Bel-7402 was more than 50 µM; in the test with MCF7, 39.7 µM; with SGC-7901, more than 50 µM; with Caco-2, 2.84 µM; in the test with HL-60, 2.09 µM; with PBMC it was more than 100 µM.
As to `Oc1ccc(-c2cc(=S)ss2)cc1`, the IC50 in the test with Bel-7402 is more than 50 µM; with MCF7, more than 50 µM; in the test with SGC-7901, more than 50 µM; in the test with Caco-2, 35.5 µM; in the test on HL-60 it was 25.9 µM; in the test on PBMC it was more than 100 µM.
Take `CN1c2ccccc2C(=O)N2CCc3c(n(CC(=O)OCCOc4ccc(-c5cc(=S)ss5)cc4)c4ccccc34)C21` (stereo not drawn): the IC50 with Bel-7402 is 26.8 µM; in the test with MCF7 it was 38.4 µM; in the test with SGC-7901 it was 32.9 µM; in the test on Caco-2, 6.35 µM; in the test on HL-60 it was 1.92 µM; in the test on PBMC, more than 100 µM.
For the compound `CN1c2ccccc2C(=O)N2CCc3c(n(CCCOCCCOC(=O)CCCCC4CCSS4)c4ccccc34)C21` (stereo not drawn), the IC50 in the test on Bel-7402 is more than 50 µM; with MCF7 it was 22.4 µM; in the test with SGC-7901, 31 µM; in the test on Caco-2, 5.14 µM; in the test on HL-60, 9.38 µM; in the test with PBMC, more than 100 µM.
In the case of `CN1c2ccccc2C(=O)N2CCc3c(n(CCCC(=O)OCCCCOc4ccc(-c5cc(=S)ss5)cc4)c4ccccc34)C21` (stereo not drawn), the IC50 in the test on Bel-7402 was 45 µM; in the test with MCF7, 29.1 µM; with SGC-7901, more than 50 µM; in the test with Caco-2, 3.87 µM; in the test on HL-60, 0.7 µM; in the test with PBMC it was more than 100 µM.
As for `CN1c2ccccc2C(=O)N2CCc3c(n(CCCCC(=O)OCCCOc4ccc(-c5cc(=S)ss5)cc4)c4ccccc34)C21` (stereo not drawn), the IC50 in the test on Bel-7402 was 30.5 µM; in the test on MCF7, more than 50 µM; with SGC-7901 it was more than 50 µM; in the test on Caco-2, 3.05 µM; with HL-60, 0.99 µM; in the test on PBMC, more than 100 µM.
Take `CN1c2ccccc2C(=O)N2CCc3c(n(CCCC(=O)Oc4ccc(-c5cc(=S)ss5)cc4)c4ccccc34)C21` (stereo not drawn): the IC50 in the test on Bel-7402 was more than 50 µM; with MCF7, more than 50 µM; in the test on SGC-7901, more than 50 µM; in the test with Caco-2, 4.08 µM; with HL-60, 14.1 µM; in the test on PBMC, more than 100 µM.
For `CN1c2ccccc2C(=O)N2CCc3c(n(CC(=O)OCCCOc4ccc(-c5cc(=S)ss5)cc4)c4ccccc34)C21` (stereo not drawn), the IC50 with Bel-7402 is 34.2 µM; in the test with MCF7 it was 27.9 µM; with SGC-7901, 24.7 µM; with Caco-2, 5.1 µM; in the test on HL-60, 2.74 µM; in the test with PBMC, more than 100 µM.
In the case of `CN1c2ccccc2C(=O)N2CCc3c(n(CCCC(=O)OCCOc4ccc(-c5cc(=S)ss5)cc4)c4ccccc34)C21` (stereo not drawn), the 50% inhibitory concentration (IC50) in the test with Bel-7402 is 45.2 µM; in the test with MCF7, 40.2 µM; in the test with SGC-7901 it was 47.4 µM; in the test on Caco-2, 4.18 µM; in the test with HL-60 it was 1.03 µM; with PBMC, more than 100 µM.
Regarding `CN1c2ccccc2C(=O)N2CCc3c(n(CCCCCCOC(=O)CCCCC4CCSS4)c4ccccc34)C21` (stereo not drawn), the IC50 in the test with Bel-7402 is 22.1 µM; in the test with MCF7, 28 µM; in the test with SGC-7901, 35.7 µM; with Caco-2 it was 4.88 µM; with HL-60 it was 3.49 µM; in the test on PBMC it was more than 100 µM.
